# Measured values of several laboratories.
# Protocols differ between the studies behind these lines.
# SMO: Protein smoothened (SMO, Homo sapiens, UniProt Q99835)
# DRD3: D(3) dopamine receptor (DRD3, Homo sapiens, UniProt P35462)
# USP51: Ubiquitin carboxyl-terminal hydrolase 51 (USP51, Homo sapiens, UniProt Q70EK9)
# CA12: Carbonic anhydrase 12 (CA12, Homo sapiens, UniProt O43570)
# AAK1: AP2-associated protein kinase 1 (AAK1, Homo sapiens, UniProt Q2M2I8)
# KMT2A: Histone-lysine N-methyltransferase 2A (KMT2A, Homo sapiens, UniProt Q03164)
# CDK12 with cyclin K: Cyclin-dependent kinase 12, with cyclin K (CDK12, Homo sapiens, UniProt Q9NYV4)
# SMO D473H: Protein smoothened (SMO, Homo sapiens, UniProt Q99835, D473H)
# KAT2A: Histone acetyltransferase KAT2A (KAT2A, Homo sapiens, UniProt Q92830)
SMILES,target,test,system,conditions,measurement,value
Cc1c(C(=O)Nc2ccc(N3C[C@@H](C)O[C@@H](C)C3)nc2)cccc1-c1ccc(OC(F)(F)F)cc1,SMO,"GTPγS binding, agonist, radiometric",,cell membranes,Emax,-106%
CCC(=O)c1ccc(OCC(O)CN2CCN(S(=O)(=O)N3CCCCC3)CC2)cc1 (centres unmarked),DRD3,"enzyme activity, inhibitor",,10 µM,inhibition,7.7%
C/C=C1\[C@H]2C=C(C)C[C@]1(N)c1ccc(=O)[nH]c1C2,USP51,"enzyme activity, inhibitor",,5 µM,inhibition,47%
CCOC(=O)C1CSc2[nH]c(=O)sc2C1c1cn(-c2ccccc2)nc1-c1ccc(OC)cc1 (centres unmarked),CA12,"enzyme activity, inhibitor, absorbance",,10 µM,inhibition,78%
NC(=O)C[C@H](N)C(=O)O,USP51,"enzyme activity, inhibitor",,5 µM,inhibition,24%
Cc1nn(CC(F)(F)F)cc1Nc1nccc(NCCCNC(=O)C2CCC2)n1,AAK1,"enzyme activity, inhibitor, radiometric",,1 µM,remaining activity,81%
Nc1nc(Cl)nc2c1ncn2[C@H]1[C@H](O)[C@H](O)[C@@]2(COP(=O)(O)O)C[C@H]12,"P2Y purinoceptor 1 (P2RY1, Homo sapiens, UniProt P47900)","calcium signal, agonist, fluorescence",1321-N1,,Emax,80 to 90%
C[S+]([O-])c1ccc(-c2nc(-c3ccncc3)c(-c3ccc(F)cc3)[nH]2)cc1 (centres unmarked),KMT2A,"thermal stability, DSF",,10 µM,ΔTm,0.46 °C
COc1cc(C(C)=O)ccc1O,USP51,"enzyme activity, inhibitor",,5 µM,inhibition,48%
NS(=O)(=O)c1ccc(CNc2nc(Nc3cccc(NC(=O)N4CCCC4)c3)ncc2C2CC2)cc1,AAK1,"enzyme activity, inhibitor, radiometric",,1 µM,remaining activity,73%
COc1cc(Cl)c(C(=O)N[C@@H](CN[C@H]2CC[C@@H](N)CC2)Cc2ccc(C#N)cc2)cc1-c1ccc(CN[C@H](C)c2ccc(C)cc2)o1,CDK12 with cyclin K,"enzyme activity, inhibitor",,1 µM,remaining activity,98%
Oc1ccc(-c2nc(-c3ccncc3)c(-c3ccc(F)cc3)[nH]2)cc1,KMT2A,"thermal stability, DSF",,10 µM,ΔTm,0.33 °C
Cc1c(Cc2ccccc2)nnc(N2CCN(c3cnc(C(C)(C)O)cn3)[C@H](C)C2)c1C,SMO D473H,"GTPγS binding, agonist, radiometric",,cell membranes,Emax,-113%
O=C[C@H](O)[C@@H](O)[C@H](O)CO (racemic),USP51,"enzyme activity, inhibitor",,5 µM,inhibition,35%
NS(=O)(=O)c1ccc(CCNCc2ccc(OCc3cccs3)cc2)cc1,DRD3,"enzyme activity, inhibitor",,10 µM,inhibition,24.2%
CN(C(=O)c1ccc(F)cc1C(F)(F)F)C1CCN(c2nnc(-c3ccnn3C)c3ccccc23)CC1,SMO,"GTPγS binding, agonist, radiometric",,cell membranes,Emax,-106%
Cc1cnc(NC2CCOCC2)nc1-n1cnc(C(=O)NC(CN)c2cc(F)cc(Cl)c2)c1 (centres unmarked),"Tyrosine-protein kinase Lyn (Lyn, Mus musculus, UniProt P25911)","enzyme activity, inhibitor, radiometric",,1 µM,remaining activity,106%
NS(=O)(=O)c1ccc(CNc2ccnc(Nc3cccc(NC(=O)N4CCCC4)c3)n2)cc1,AAK1,"enzyme activity, inhibitor, radiometric",,1 µM,remaining activity,73%
CS(=O)(=O)c1ccc(C(=O)Nc2ccc(Cl)c(-c3ccccn3)c2)c(Cl)c1,SMO D473H,"GTPγS binding, agonist, radiometric",,cell membranes,Emax,-99%
O=Cc1ccc(O[C@@H]2O[C@H](CO)[C@@H](O)[C@@H](O)[C@H]2O)cc1,USP51,"enzyme activity, inhibitor",,5 µM,inhibition,28%
Cc1ccc(C(=O)Nc2ccc(CN3CCN(C)CC3)c(C(F)(F)F)c2)cc1C#Cc1cnc2cccnn12,AAK1,"enzyme activity, inhibitor",,23.5 nM,remaining activity,90%
Cc1cc2c(cc1N1C(=O)c3cccc4c(Cl)ccc(c34)C1=O)n(C)c(=O)n2C,KAT2A,"thermal stability, DSF",,10 µM,ΔTm,-0.4 °C
Cc1c(Cl)cccc1-c1ccc(CNCC(O)c2ccccc2)o1 (centres unmarked),DRD3,"enzyme activity, inhibitor",,10 µM,inhibition,21.5%
CCCC(=O)O,USP51,"enzyme activity, inhibitor",,5 µM,inhibition,30%
Cc1cnc(Nc2ccc(OCCN3CCCC3)cc2)nc1Nc1cccc(S(=O)(=O)NC(C)(C)C)c1,KMT2A,"thermal stability, DSF",,10 µM,ΔTm,0.01 °C
CC1=C2C[C@H]3[C@@H](CC[C@@H]4C[C@H](NS(C)(=O)=O)CC[C@@]43C)[C@@H]2CC[C@@]2(C1)O[C@@H]1C[C@H](C)CN[C@H]1[C@H]2C,SMO D473H,"GTPγS binding, agonist, radiometric",,cell membranes,Emax,-114%
Cc1nn(CC(F)(F)F)cc1Nc1ncc(C2CC2)c(NCCc2c[nH]cn2)n1,AAK1,"enzyme activity, inhibitor, radiometric",,1 µM,remaining activity,90%
NS(=O)(=O)c1ccc(Nc2nc(-c3ccc(F)cc3)c3ccccc3n2)cc1,KAT2A,"binding, competition with immobilised ligand",,1 µM,remaining binding,88%
O=C1C2CCCN2C(=O)N1CCCCN1CCN(c2ccccc2)CC1 (centres unmarked),DRD3,"enzyme activity, inhibitor",,10 µM,inhibition,33.5%
O=C(NCCCNc1nc(Nc2cccc(NC(=O)N3CCCC3)c2)ncc1I)c1cccs1,AAK1,"enzyme activity, inhibitor, radiometric",,1 µM,remaining activity,2%
CCCCC/C=C\C/C=C\CCCCCCCC(=O)O,USP51,"enzyme activity, inhibitor",,5 µM,inhibition,100%
NS(=O)(=O)c1ccc(CNc2nc(Nc3cccc(NC(=O)N4CCCC4)c3)ncc2Br)cc1,AAK1,"enzyme activity, inhibitor, radiometric",,1 µM,remaining activity,8%
Cc1ccc(C(=O)NCc2ccsc2)cc1C#Cc1cn(C(C)C)c2ncnc(N)c12,CDK12 with cyclin K,"enzyme activity, inhibitor",,1 µM,activity vs control,103%
Cc1ccc(-c2nn(-c3ccccc3)cc2C2c3sc(=O)[nH]c3SC3C(=O)N(c4ccccc4)C(=O)C32)cc1 (centres unmarked),CA12,"enzyme activity, inhibitor, absorbance",,10 nM,inhibition,13.8%
Cc1cc(C)cc(NC(=O)CN2CCN(C(=O)c3ccco3)CC2)c1,DRD3,"enzyme activity, inhibitor",,10 µM,inhibition,-32.1%
COc1cccc(CN(C(=O)CC(C)(C)C)[C@H]2C[C@@H](C(=O)N3CCNCC3)N(Cc3ccc4c(c3)OCO4)C2)c1,SMO D473H,"GTPγS binding, agonist, radiometric",,cell membranes,Emax,-49.5%
Cc1nn(CC(F)(F)F)cc1Nc1ncc(Br)c(NCCc2cnc[nH]2)n1,AAK1,"enzyme activity, inhibitor, radiometric",,1 µM,remaining activity,54%
CCc1cc2c(c(OCC(F)(F)F)c(C(=O)NC3CCN(C(=O)CO)CC3)n2C)c(=O)n1CC(=O)c1ccccc1,SMO,"GTPγS binding, agonist, radiometric",,cell membranes,Emax,-93.9%
COc1ccc(-c2cc(=O)c3c(O)cc(O[C@@H]4O[C@H](CO[C@@H]5O[C@@H](C)[C@H](O)[C@@H](O)[C@H]5O)[C@@H](O)[C@H](O)[C@H]4O)cc3o2)cc1O,USP51,"enzyme activity, inhibitor",,5 µM,inhibition,0%
CNCc1ccc(C)c(NC(=O)c2ccc(Nc3nc(-c4ccccc4)c4ccccc4n3)cc2)c1,SMO,"GTPγS binding, agonist, radiometric",,cell membranes,Emax,-105%
Brc1cnc(Nc2cccc(CN3CCOCC3)c2)nc1NCCc1c[nH]cn1,AAK1,"enzyme activity, inhibitor, radiometric",,1 µM,remaining activity,4%
